In PMC6404779 (Nature medicine, 2018):

Assays:
BRAF V600E monomer = conditions: cited from earlier work
first site of RAF dimers = conditions: cited from earlier work
[1] = test system: second site of RAF dimers; conditions: read-out: IC50 of binding to the second site of RAF dimers; cited from earlier work
[2] = test system: RAF-null MEFs expressing ARAF; test: ERK signaling in RAF-null MEFs expressing one RAF isoform; type: cell-based, Mouse; conditions: 1hr
Summary of the method: (§1)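 RAF-less MEFs came from Araflox/lox;Braflox/lox;Craflox/lox;RERT ert/ert MEFs. Doxycycline-inducible wild-type ARAF, BRAF or CRAF was transduced retrovirally without 4-OHT and selected with puromycin/hygromycin. Cells were then infected with Adeno-Cre (MOI 100) and cultured in 1 uM 4-OHT plus 50 ng/ml doxycycline. GFP-positive cells were sorted after 2 weeks. Loss of endogenous RAF and induced expression were confirmed by genomic PCR and Western blot.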

[3] = test system: RAF-null MEFs expressing BRAF; test: as above; type: cell-based, Mouse; conditions: 1hr
Summary of the method: as §1

[4] = test system: RAF-null MEFs expressing CRAF; test: as above; type: cell-based, Mouse; conditions: 1hr
Summary of the method: as §1

[5] = test system: A375 cells with overexpression of BRAF V600E; test: A375 xenograft with doxycycline-induced BRAF V600E overexpression; type: in vivo, nude mice; conditions: vemurafenib 75mg/kg BID, PLX8394 50mg/kg BID
Summary of the method: (§2)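 A375 cells carrying a retroviral tet-regulated BRAF V600E or NRAS Q61K construct (kept in 50 ug/ml hygromycin and 0.2 ug/ml puromycin). 5 million cells were injected s.c. into nude mice fed doxycycline food. At 100 mm3, mice stayed on doxycycline food and received vehicle, reference RAF inhibitor 75 mg/kg BID or test compound 50 mg/kg BID. Tumour size was tracked (n=5; mean±s.d.; two-tailed unpaired t-test).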

[6] = test system: A375 cells with NRAS Q61K expression; test: A375 xenograft with doxycycline-induced NRAS Q61K; type: in vivo, nude mice; conditions: vemurafenib 75mg/kg BID, PLX8394 50mg/kg BID
Summary of the method: as §2

[7] = test system: BRAF K601E CRC PDX tumors; test: Colorectal cancer PDX model; type: in vivo, NSG mice; conditions: vemurafenib 75mg/kg BID, PLX8394 50mg/kg BID
BRAF G466V PDX tumors = test: Colorectal cancer PDX model; type: in vivo, NSG mice; conditions: Cetuximab 50 mg/kg IP twice weekly, vemurafenib 75 mg/kg BID, PLX8394 50 mg/kg BID

Structure (SMILES)	off-rate from BRAF V600E monomers (BRAF V600E monomer) [h]	IC50 (BRAF V600E monomer; read-out: IC50 of binding to the BRAF V600E monomer) [µM]	time the drug remains bound to the other site after washout (first site of RAF dimers; cells pretreated 1 hour, washed out)	IC50 (first site of RAF dimers; read-out: IC50 of binding to first site of RAF dimers) [µM]	IC50 [1] [µM]	effect on ERK signaling, cells expressing only ARAF [2]	effect on ERK signaling, cells expressing only BRAF [3]	effect on ERK signaling, cells expressing only CRAF [4]	response of ERK signaling and tumor growth, BRAF V600E amplified [5]	response of ERK signaling and tumor growth, mutant NRAS [6]	tumor growth response, single RAF inhibitor [7]	response of ERK signaling and tumor growth (BRAF G466V PDX tumors)
COC(=O)N[C@@H](C)CNc1nccc(-c2cn(C(C)C)nc2-c2cc(Cl)cc(NS(C)(=O)=O)c2F)n1 [encorafenib]	> 24	0.014	up to 24 hours	0.014	0.287	–	–	–	–	–	–	–
CCCS(=O)(=O)Nc1ccc(F)c(C(=O)c2c[nH]c3ncc(-c4ccc(Cl)cc4)cc23)c1F [vemurafenib, reference compound]	–	–	–	–	–	activated ERK signaling	activated ERK signaling	activated ERK signaling	resistance	resistance	insensitive	insensitive
